Laboratory results published in ChEMBL document CHEMBL4190318 (Eur J Med Chem, 2017).
Calls of active or inactive are those of the source. The rule behind the calls is not given here.

T1: N-acylethanolamine-hydrolyzing acid amidase (Rattus norvegicus, UniProt Q5KTC7)
T1 sequence (Q5KTC7 whole entry): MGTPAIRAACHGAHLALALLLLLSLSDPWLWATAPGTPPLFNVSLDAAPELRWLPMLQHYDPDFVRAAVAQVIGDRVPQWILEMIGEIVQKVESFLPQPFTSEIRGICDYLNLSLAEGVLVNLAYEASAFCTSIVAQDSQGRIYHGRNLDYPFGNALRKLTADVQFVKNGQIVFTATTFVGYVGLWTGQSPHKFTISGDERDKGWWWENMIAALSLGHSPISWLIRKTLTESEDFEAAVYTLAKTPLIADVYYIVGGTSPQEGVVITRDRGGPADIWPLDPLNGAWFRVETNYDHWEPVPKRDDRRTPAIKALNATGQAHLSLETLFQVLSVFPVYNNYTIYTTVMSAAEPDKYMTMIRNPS

T2: Acid ceramidase (Rattus norvegicus) (UniProt Q6P7S1)
T2 sequence (whole entry): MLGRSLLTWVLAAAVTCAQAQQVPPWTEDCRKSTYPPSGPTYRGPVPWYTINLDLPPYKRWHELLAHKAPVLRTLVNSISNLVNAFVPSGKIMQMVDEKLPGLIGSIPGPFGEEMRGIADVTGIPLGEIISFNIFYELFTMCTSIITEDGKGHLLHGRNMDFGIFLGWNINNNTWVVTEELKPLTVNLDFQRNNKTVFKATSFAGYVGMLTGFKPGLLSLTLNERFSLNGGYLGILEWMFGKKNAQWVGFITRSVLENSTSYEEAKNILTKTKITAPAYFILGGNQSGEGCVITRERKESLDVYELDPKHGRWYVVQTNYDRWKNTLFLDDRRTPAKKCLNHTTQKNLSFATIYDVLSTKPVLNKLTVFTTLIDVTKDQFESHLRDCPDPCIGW

T3: N-acylethanolamine-hydrolyzing acid amidase (Rattus norvegicus) (UniProt Q5KTC7)
T3 sequence (whole entry): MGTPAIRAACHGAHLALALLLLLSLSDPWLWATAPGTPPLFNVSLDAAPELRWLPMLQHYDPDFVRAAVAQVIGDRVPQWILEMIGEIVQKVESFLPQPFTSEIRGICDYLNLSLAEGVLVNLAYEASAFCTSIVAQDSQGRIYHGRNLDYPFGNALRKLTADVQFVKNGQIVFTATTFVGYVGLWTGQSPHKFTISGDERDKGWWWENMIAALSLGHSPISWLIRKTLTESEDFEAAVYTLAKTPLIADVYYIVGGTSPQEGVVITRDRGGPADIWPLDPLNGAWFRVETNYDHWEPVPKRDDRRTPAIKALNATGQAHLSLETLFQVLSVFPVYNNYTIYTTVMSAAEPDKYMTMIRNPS


Legend:
[1] = target: T1, N-acylethanolamine-hydrolyzing acid amidase; assay: Inhibition of rat NAAA expressed in HEK293 cells using heptadecenoylethanolamide as substrate after 30 mins by HPLC-MS/MS analysis
How it was run: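 Rat NAAA activity measured against heptadecenoylethanolamide (C17:1 FAE) substrate, with hydrolysis products quantified by LC-MS. IC50 derived by nonlinear regression of concentration-response curves. Runs done in triplicate (n = 3); mean ± SD of three independent experiments.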

[2] = target: N-acylethanolamine acid amidase (Rattus norvegicus); assay: Inhibition of rat N-acylethanolamine acid amidase expressed in HEK293 cells using heptadecenoylethanolamide as substrate after 30 mins by LC-MS analysis
[3] = target: T2, Acid ceramidase (Rattus norvegicus); assay: Inhibition of rat acid ceramidase expressed in HEK293 cells assessed as remaining activity at 20 uM using N-lauroylceramide as substrate after 30 mins by LC-MS analysis (reference value: 100 +/- 21.4 %); format: cell-based
[4] = target: T3, N-acylethanolamine-hydrolyzing acid amidase (Rattus norvegicus); assay: Inhibition of rat NAAA expressed in HEK293 cells at 50 to 250 nM using heptadecenoylethanolamide as substrate after 30 mins in presence of non-covalent competitive NAAA inhibitor E8 by Yonetani-Theorell plot analysis; format: cell-based
[5] = target: T3, N-acylethanolamine-hydrolyzing acid amidase (Rattus norvegicus); assay: Reversible inhibition of rat NAAA expressed in HEK293 cells at 10 fold IC50 preincubated for 10 mins followed by 100 fold dilution using heptadecenoylethanolamide as substrate by HPLC-MS/MS analysis; format: cell-based
[6] = target: T3, N-acylethanolamine-hydrolyzing acid amidase (Rattus norvegicus); assay: Inhibition of rat NAAA expressed in HEK293 cells at 50 to 250 nM using heptadecenoylethanolamide as substrate after 30 mins in presence of covalent beta-lactone NAAA inhibitor ARN077 by Yonetani-Theorell plot analysis
[7] = compound: O=C(CCCCCc1ccc(Cl)cc1)N1CCOC1=O; assay: (§1) Inhibition of rat NAAA expressed in HEK293 cells assessed as enzyme Vmax per mg protein in presence of varying concentration of heptadecenoylethanolamide substrate after 30 mins by Michaelis-Menten plot analysis (reference value: 9383 +/- 937 nmol/min); format: cell-based
[8] = compound: O=C(CCCCCc1cccc(Cl)c1)N1CCOC1=O; assay: as §1; format: cell-based
[9] = compound: O=C(CCCCCc1ccc(Cl)cc1)N1CCOC1=O; assay: (§2) Inhibition of rat NAAA expressed in HEK293 cells assessed as Km for substrate in presence of varying concentration of heptadecenoylethanolamide substrate after 30 mins by Michaelis-Menten plot analysis (reference value: 1395 +/- 260 microM); format: cell-based
[10] = compound: O=C(CCCCCc1cccc(Cl)c1)N1CCOC1=O; assay: as §2; format: cell-based

Molecule | IC50 [1] | further results
Nc1cccc(CCCCCC(=O)N2CCOC2=O)c1 | > 20 µM | –
O=C(CCCCCc1cccc(Br)c1)N1CCOC1=O | 0.43 µM | –
O=C1OCCN1C(=O)c1ccc(Oc2cccc(Cl)c2)cc1 | 7.74 µM | –
O=C1OCCN1C(=O)c1ccc(Oc2ccc(O)cc2)cc1 | > 20 µM | –
NC(=O)c1ccc(CCCCCC(=O)N2CCOC2=O)cc1 | > 20 µM | –
NC(=O)c1cccc(CCCCCC(=O)N2CCOC2=O)c1 | > 20 µM | –
O=C(CCCCCc1cccc(O)c1)N1CCOC1=O | 8.64 µM | –
O=C(O)c1cccc(CCCCCC(=O)N2CCOC2=O)c1 | > 20 µM | –
Cc1ccc(Oc2ccc(C(=O)N3CCOC3=O)cc2)cc1 | 6.4 µM | –
O=C(CCCCCc1ccc(C(F)(F)F)cc1)N1CCOC1=O | 1.04 µM | –
O=C1OCCN1C(=O)c1ccc(OC2CCC(O)CC2)cc1 (stereo unspecified) | 0.21 µM | –
CSc1cccc(CCCCCC(=O)N2CCOC2=O)c1 | 12.8 µM | –
O=C1OCCN1C(=O)c1ccc(OC2CCCCC2)cc1 | 0.092 µM | IC50 [2]: 0.092 µM; Activity [3]: 81.7%
O=C(CCCCCc1cccc(C(F)(F)F)c1)N1CCOC1=O | 0.058 µM | –
O=C(CCCCCc1ccc(Br)cc1)N1CCOC1=O | 8.51 µM | –
O=C(CCCCCc1ccccc1)N1CCOC1=O | – | IC50 [2]: 0.27 µM; Activity [3]: 90.6%
Cc1cccc(Oc2ccc(C(=O)N3CCOC3=O)cc2)c1 | 5.21 µM | –
O=C(O)c1ccc(CCCCCC(=O)N2CCOC2=O)cc1 | > 20 µM | –
CCC(CC)Oc1ccc(C(=O)N2CCOC2=O)cc1 | 0.48 µM | –
O=C(CCCCCc1ccc(Cl)cc1)N1CCOC1=O | 4.6 µM | –
O=C1OCCN1C(=O)c1ccc(OC2CCOCC2)cc1 | 0.33 µM | –

Molecule | IC50 [1] | further results
O=C(CCCCCc1cccc(I)c1)N1CCOC1=O | 3.12 µM | –
COc1ccc(CCCCCC(=O)N2CCOC2=O)cc1 | > 20 µM | –
O=C(CCCCCc1ccccc1Cl)N1CCOC1=O | > 20 µM | –
O=C(CCCCCc1ccc(CO)cc1)N1CCOC1=O | 0.19 µM | –
O=C(CCCCCc1ccc(O)c(F)c1)N1CCOC1=O | 0.16 µM | –
O=C(CCCCCc1cccc(Cl)c1)N1CCOC1=O | – | inhibition [4]: Active; inhibition [5]: Active; inhibition [6]: Active; Activity [3]: 85.3%
O=C(CCCCCc1ccccc1O)N1CCOC1=O | > 20 µM | –
O=C(CCCCCc1ccc(O)cc1)N1CCOC1=O | – | Activity [3]: 95.1%
Cc1ccccc1CCCCCC(=O)N1CCOC1=O | > 20 µM | –
COc1cccc(CCCCCC(=O)N2CCOC2=O)c1 | 16.3 µM | –
O=C(CCCCCc1ccc(O)c(Cl)c1)N1CCOC1=O | > 20 µM | –
Nc1ccc(CCCCCC(=O)N2CCOC2=O)cc1 | 15.7 µM | –
O=C(CCCCCc1cccc(CO)c1)N1CCOC1=O | > 20 µM | –
CSc1ccc(CCCCCC(=O)N2CCOC2=O)cc1 | > 20 µM | –
CCCCCCOc1ccc(C(=O)N2CCOC2=O)cc1 | 0.64 µM | –
O=C1OCCN1C(=O)c1ccc(OC2CCCC2)cc1 | 0.12 µM | –
O=C(CCCCCc1ccc(F)c(Cl)c1)N1CCOC1=O | 0.026 µM | –
CCCCOc1ccc(C(=O)N2CCOC2=O)cc1 | 1.34 µM | –
Cc1ccc(CCCCCC(=O)N2CCOC2=O)cc1C | > 20 µM | –
O=C(CCCCCc1ccc(I)cc1)N1CCOC1=O | > 20 µM | –
N-acylethanolamine-hydrolyzing acid amidase (Rattus norvegicus), Q5KTC7 (protein) MGTPAIRAACHGAHLALALLLLLSLSDPWLWATAPGTPPLFNVSLDAAPELRWLPMLQHYDPDFVRAAVAQVIGDRVPQWILEMIGEIVQKVESFLPQPFTSEIRGICDYLNLSLAEGVLVNLAYEASAFCTSIVAQDSQGRIYHGRNLDYPFGNALRKLTADVQFVKNGQIVFTATTFVGYVGLWTGQSPHKFTISGDERDKGWWWENMIAALSLGHSPISWLIRKTLTESEDFEAAVYTLAKTPLIADVYYIVGGTSPQEGVVITRDRGGPADIWPLDPLNGAWFRVETNYDHWEPVPKRDDRRTPAIKALNATGQAHLSLETLFQVLSVFPVYNNYTIYTTVMSAAEPDKYMTMIRNPS | – | Vmax [7]: 9900 nmol/min/mg; Vmax [8]: 2790 nmol/min/mg; Km [9]: 1670 µM; Km [10]: 1280 µM
